From PubChem BioAssay
This is a sample that favours compounds with a hit; in the whole collection about 2% have one here.
Tb hexokinase – blocks Trypanosoma brucei hexokinase 1 activity | recombinant TbHK1, G6PDH-coupled NADH A340 | 220,000 compounds, 0.11% hits | inhibition, % at 10 µM | AID 1430;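 active = inhibition of 50% or more in the single-dose primary screen; inactive = inhibition below 50%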
L929 necroptosis – blocks zVAD induced death of L929 cells; L929 zVAD necroptosis rescue, ATP luminescence, 24 h; with zVAD 60 µM; viability rescue, % at 10 µM; 220,000 compounds, 0.38% hits;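 active = activation, scaled between plate controls, above about 75%, limit read from the data; inactive = activation under that limit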;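 note: 0% = zVAD with DMSO and 100% = DMSO alone without zVAD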
TNF necrop inh – TNF-alpha cell death inhibition in Jurkat FADD-/- cells. activation (protection from cell death), % at 10 µM. 220,000 compounds, 0.068% hits. Jurkat FADD-/- TNF necroptosis rescue, ATP luminescence, 24 h; 0 = TNF only, 100 = no-TNF cells. AID 463075;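 active = activation, meaning protection from cell death, of at least 50% relative to plate controls; inactive = activation below 50%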;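 note: necroptosis triggered by 40 ng/mL TNF-alpha added together with compound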
Lipid droplet – hepatic lipid droplet formation modulation | AML12 mouse hepatocytes, oleate lipid droplets, BODIPY imaging | inhibition, % at 6.5 µM | 240,000 compounds, 0.4% hits | AID 1656;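 active = lipid droplet intensity inhibited by at least 50%, with more than 500 cells counted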
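Test system: AML12 mouse liver cells; schedule: overnight exposure; technique: high-content imaging of BODIPY-stained droplets and DAPI nuclei; read-out: % inhibition of corrected integrated BODIPY droplet signal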
RBBP9 inhibitor – human RBBP9 hydrolase inhibition | O75884 | recombinant RBBP9, FP-Rh probe fluorescence polarization | inhibition, % at 7.94 µM | 220,000 compounds, 0.2% hits | AID 1515;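 active = inhibition above the campaign mean of all tested compounds plus 3 SD, cut at about 14% in these data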;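 note: plate controls were DMSO wells with RBBP9 for no effect and wells lacking RBBP9 protein for full effect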
Target sequence (O75884 whole entry, looked up): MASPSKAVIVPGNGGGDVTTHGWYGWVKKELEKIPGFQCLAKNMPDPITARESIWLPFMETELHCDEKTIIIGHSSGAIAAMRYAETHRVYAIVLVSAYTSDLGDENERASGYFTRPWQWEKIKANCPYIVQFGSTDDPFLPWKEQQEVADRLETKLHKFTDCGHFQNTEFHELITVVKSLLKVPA
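System: RBBP9 protein / Quantity: 2.5 µM RBBP9 dispensing solution, before mixing / Also added: Serine-hydrolase probe FP-Rh, 375 nM pre-mixing / Dosing: 7.94 µM single dose, 0.794% DMSO / Timing: enzyme-compound preincubation 30 min, then probe labeling 45 min, 25 °C / Signal: FP readout at 525/598 nm / Controls: DMSO-treated enzyme wells and wells lacking RBBP9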
M18AAP inhibitor – PfM18AAP enzyme inhibition; recombinant PfM18AAP, H-Glu-NHMec fluorogenic cleavage; inhibition, % at 7.35 µM; 290,000 compounds, 1.2% hits; AID 1822;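 active = inhibition above the campaign mean inhibition over all tested compounds plus 3 SD, cut at about 28% in these data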;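 note: 0% = plate median of test compound wells and 100% = 2 mM ZnCl2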
zVAD necrop conf – confirmed blocker of zVAD induced death in L929 cells. shares compounds with L929 necroptosis. L929 zVAD-induced necroptosis rescue, ATP luminescence, 24 h. activation (protection from necroptosis), % at 10 µM. 760 compounds, 16% hits. AID 463117;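 active = mean protection from necroptosis of at least 50% over duplicate tests; inactive = mean protection below 50%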;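 note: 0% = cells with zVAD alone and 100% = vehicle cells without zVAD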
The depositor's hits bear a star; x = not tested or not shown.

SMILES | Tb hexokinase | L929 necroptosis | TNF necrop inh | Lipid droplet | RBBP9 inhibitor | M18AAP inhibitor | zVAD necrop conf
C/C(=N\OCC(=O)Nc1ccc2c(c1)OCCO2)c1ccc2c(c1)OCCO2 | -2 | 86* | 1 | -4 | -5 | 0 | 4
CCCNc1nc(N2CCOCC2)nc(N2CCOCC2)n1 | 4 | 0 | -1 | 1 | -10 | 1 | x
S=c1[nH]nc(-c2ccco2)n1/N=C/C(Cl)=C/c1ccccc1 | -17 | 77* | -9 | 0 | 0 | 17 | 4
C/C(=N\NC(=O)c1c(C)nc2ccccn12)c1ccccc1F | x | x | x | 13 | x | 2 | x
COc1ccccc1N1C(=NC(=O)COc2ccccc2)SC2CS(=O)(=O)CC21 (stereo unspecified) | x | x | x | -5 | x | -1 | x
COc1ccc(C(=O)Nc2ccc(-c3nnn(CC(=O)NCc4ccco4)n3)cc2)cc1 | -1 | 77* | -4 | -3 | -23 | 3 | 36
COc1cccc(NC(=O)NC2CCCc3ccccc32)c1 (stereo unspecified) | -1 | 74 | 1 | -1 | 4 | 0 | x
CNc1nc(C)nc(N/N=C/c2ccccc2)n1 | 1 | 76* | 16 | 10 | -14 | 1 | 1
CN(c1cccc(NC(=O)CSc2ccc(Cl)cc2)c1)S(C)(=O)=O | -4 | 75* | -7 | 7 | -4 | 1 | 3
CCc1ccc(NC(=O)c2noc3c2CCCCC3)cc1 | 0 | 6 | 4 | 11 | 2 | 1 | x
CC(=O)C1=C(C)NC(SCC(=O)Nc2nccs2)=C(C#N)C1c1ccccc1Cl (stereo unspecified) | 9 | 82* | 15 | 39 | -11 | 8 | 3
CC1CCCCN1CCNC(=O)c1cc2c(=O)n(C)c3ccccc3c2n1C (stereo unspecified) | 0 | 82* | 7 | x | -8 | 8 | 37
CC(=O)Nc1ccc(-c2csc(Nc3ncccn3)n2)cc1 | -4 | 80* | 4 | 8 | -4 | 8 | 1
O=[N+]([O-])c1cccnc1N/N=C/c1ccccc1O | -7 | 10 | -13 | -1 | -2 | 9 | x
C=CCSc1ncc(C(=O)OCC)c(N)n1 | 2 | 0 | 1 | -4 | 1 | -4 | x
O=C(Cn1nnc(-c2ccc(NC(=O)c3ccccc3F)cc2)n1)NCc1ccc(F)cc1 | 8 | 84* | 3 | -7 | 2 | -6 | 38
Cc1cccc(C(=O)Nc2cccc(C(=O)N3CCOCC3)c2)c1 | -4 | 0 | 1 | 22 | -7 | 4 | x
Oc1ccc(/C=N/Nc2ncc(Br)cn2)c(O)c1 | -35 | 92* | 31 | -3 | -1 | 52* | 3
COc1cc(/C=N/Nc2nc3ccccc3[nH]2)ccc1O | -54 | 79* | 36 | 2 | 7 | 11 | 47
COc1cc(/C=N/Nc2nc3ccccc3s2)ccc1OC(=O)c1ccccc1F | -25 | 75* | 31 | 0 | 3 | 4 | 75*
COc1ccc(OCC(=O)Nc2ccc(C)c(S(=O)(=O)N(C)C)c2)cc1 | 8 | 81* | 0 | 14 | -9 | 5 | 2
COc1ccc(NC(=O)C23CCC(C)(C(=O)C2)C3(C)C)cc1 (stereo unspecified) | -7 | 0 | -1 | -25 | 1 | 5 | x
O=C(Nc1ccc(C(=O)N2CCOCC2)cc1)c1cccc(Br)c1 | x | x | x | 2 | x | -3 | x
Cc1ccc(NC(=O)n2ccc(-c3ccc(-n4ccnc4)cc3)n2)cc1 | -1 | 82* | 14 | -12 | 7 | 1 | 50
CCOC(=O)c1sc(NC(=O)C2CCCO2)c(C(=O)OCC)c1C (stereo unspecified) | x | x | x | 0 | x | x | x
SMILES | Tb hexokinase | L929 necroptosis | TNF necrop inh | Lipid droplet | RBBP9 inhibitor | M18AAP inhibitor | zVAD necrop conf
COc1cccc(-n2nnnc2SCC(=O)Nc2nc3c(s2)CCCC3)c1 | 4 | 0 | 0 | -20 | -7 | -2 | x
CC(C)(C)c1cc(NC(=O)Nc2ccc(Br)cc2Cl)no1 | 3 | 76* | 2 | 1 | -12 | -10 | 2
O=C1CCN(C(=O)c2cccs2)c2ccccc21 | -15 | 1 | 1 | 1 | -4 | 1 | x
O=C(CSc1nnnn1-c1ccc2c(c1)OCCO2)Nc1nc2c(s1)CCCC2 | -1 | 84* | 2 | x | -1 | -3 | 74*
Cc1ccc(C(c2nnnn2CCC(C)C)N2CCN(C)CC2)cc1 (stereo unspecified) | 3 | 0 | 0 | -11 | -4 | -17 | x
Nc1[nH]nc2nc(N3CCOCC3)nc(-c3ccccc3)c12 | 25 | 92* | 0 | x | 2 | 3 | 39
COc1ccccc1N=c1oc2cc(O)ccc2cc1C(N)=O | -4 | 24 | -6 | x | -15 | 1 | x
O=C(COc1ccc(/C=N/NC(=O)C(=O)N2CCCCCC2)cc1)Nc1ccccc1Cl | 0 | 78* | 0 | -7 | 2 | 0 | 45
Cc1cc(C)cc(NC(=O)CN2CCC(C(=O)c3ccccc3)CC2)c1 | x | x | x | -3 | x | 1 | x
O=C(O)c1cccc2c(/C=N/Nc3ccccn3)c[nH]c12 | -56 | 84* | 44 | -8 | 4 | 26 | 12
CN(C)S(=O)(=O)c1ccc(Cl)c(NC(=O)CSc2nnnn2-c2ccc(O)cc2)c1 | 10 | 86* | 9 | -4 | -4 | -5 | 88*
CC(=O)Nc1ccc(Sc2ncccc2C(=O)Nc2ccc(OC(F)(F)F)cc2)cn1 | -7 | 80* | -11 | -20 | -10 | -1 | 77*
CSc1nc(SCC(N)=O)c2c3c(sc2n1)CN(C)CC3 | -28 | 2 | 0 | x | -12 | 6 | x
COCCNC(=O)C(=O)NCC1OCCCN1S(=O)(=O)c1cccs1 (stereo unspecified) | -1 | 0 | 1 | -11 | 0 | 2 | x
Cc1ccc2[nH]c(=O)c(CN(CCCN(C)C)C(=S)NCCc3ccccc3)cc2c1 | -3 | 2 | 0 | 4 | 11 | 4 | x
Cc1[nH]c2c(ccc3cccnc32)c1C | -13 | 78* | 12 | 2 | -6 | 0 | 10
CCOC(=O)c1ccc(NC(=O)Nc2ccc(S(N)(=O)=O)cc2)cc1 | 5 | 1 | 1 | 7 | -10 | 2 | x
O=C(O)c1ccc(/C=N/Nc2ccc(C(F)(F)F)cn2)cc1 | -29 | 88* | 58* | -17 | -5 | 0 | 12
CCSc1cc(C)nc2c(-c3ccc(Cl)cc3)c(C)nn12 | 3 | 1 | 1 | x | 0 | 2 | x
O=C(O)CCC(=O)Nc1ccc(OCC(=O)O)cc1 | -1 | 0 | -1 | 12 | -5 | -5 | x
Cc1nnc2sc(SCC(=O)Nc3cccc(Cl)c3)nn2c1=O | -11 | -1 | 3 | 4 | 1 | 12 | x
COc1ccc(C(=O)N2CCC(c3ccccc3)CC2)c(OC)c1OC | -3 | 1 | 0 | -1 | -37 | -15 | x
